According to ChEMBL document CHEMBL1132419 (J Med Chem, 1999):

Columns and labels:
[1] = tested on: Plasmodium falciparum; assay: Antimalarial activity against chloroquine-sensitive Plasmodium falciparum NF54; format: functional, organism-based
[2] = tested on: Mus musculus; assay: In vivo antimalarial activity against Plasmodium berghei N on oral administration.; format: functional
Method in brief: (§1)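 Mice, 5 per dose group, given 1, 3, 10 or 30 mg/kg once daily for 4 days by the route stated; ED values derived from the four-dose series.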

[3] = tested on: Mus musculus; assay: In vivo antimalarial activity against Plasmodium berghei N on subcutaneous administration.; format: functional; conditions: sc; method in brief: as §1
[4] = tested on: Plasmodium berghei; assay: Antimalarial activity against Plasmodium berghei N; conditions: Mus musculus

| Structure (SMILES) | IC50 [1] | ED90 [3] | other results |
| --- | --- | --- | --- |
| CSc1ccc(C#[C][Al]([CH3])[CH2][C@@H]2O[C@@H]3O[C@]4(C)CC[C@H]5[C@H](C)CC[C@@H]([C@H]2C)[C@@]35OO4)cc1 | 8.4 nM | – | – |
| C[C@H]1[C@H]([CH2][Al]([CH3])[C]#Cc2ccc(F)cc2)O[C@@H]2O[C@]3(C)CC[C@H]4[C@H](C)CC[C@@H]1[C@@]24OO3 | 8.3 nM | – | – |
| C[C@H]1[C@H](c2ccco2)O[C@@H]2OC3(C)CC[C@H]4[C@H](C)CC[C@@H]1[C@@]24OO3 (single isomer, unassigned) | 1.4 nM | 2 mg/kg | ED90 [2]: 24 mg/kg |
| C[C@H]1[C@H](c2ccc(C(C)(C)C)o2)O[C@@H]2OC3(C)CC[C@H]4[C@H](C)CC[C@@H]1[C@@]24OO3 (single isomer, unassigned) | 10 nM | – | – |
| COc1cc(OC)c([C@@H]2O[C@@H]3OC4(C)CC[C@H]5[C@H](C)CC[C@@H]([C@H]2C)[C@@]35OO4)c(OC)c1 (single isomer, unassigned) | 7.8 nM | – | – |
| CCc1ccc([C@@H]2O[C@@H]3OC4(C)CC[C@H]5[C@H](C)CC[C@@H]([C@H]2C)[C@@]35OO4)o1 (single isomer, unassigned) | 8.6 nM | – | – |
| C[C@H]1[C@H](c2cccs2)O[C@@H]2OC3(C)CC[C@H]4[C@H](C)CC[C@@H]1[C@@]24OO3 (single isomer, unassigned) | 5.1 nM | – | – |
| C[C@H]1[C@H](c2cccn2Cc2ccco2)O[C@@H]2OC3(C)CC[C@H]4[C@H](C)CC[C@@H]1[C@@]24OO3 (single isomer, unassigned) | 9.4 nM | – | – |
| C[C@H]1[C@H](c2cccn2Cc2ccccc2)O[C@@H]2OC3(C)CC[C@H]4[C@H](C)CC[C@@H]1[C@@]24OO3 (single isomer, unassigned) | 16 nM | – | – |
| C[C@H]1[C@H](c2cccn2C)O[C@@H]2OC3(C)CC[C@H]4[C@H](C)CC[C@@H]1[C@@]24OO3 (single isomer, unassigned) | 4.6 nM | 1.2 mg/kg | ED90 [2]: 8.5 mg/kg; ED50 [3]: 0.7 mg/kg |
| C[C@H]1[C@H](c2cn(C)c3ccccc23)O[C@@H]2OC3(C)CC[C@H]4[C@H](C)CC[C@@H]1[C@@]24OO3 (single isomer, unassigned) | 4 nM | – | – |
| CCOC(=O)Cn1cccc1[C@@H]1O[C@@H]2OC3(C)CC[C@H]4[C@H](C)CC[C@@H]([C@H]1C)[C@@]24OO3 (single isomer, unassigned) | 9.1 nM | – | – |
| C=CCOc1ccc([C@@H]2O[C@@H]3OC4(C)CC[C@H]5[C@H](C)CC[C@@H]([C@H]2C)[C@@]35OO4)c(OCC=C)c1 (single isomer, unassigned) | 6.6 nM | – | – |
| COc1ccc2cc([C@@H]3O[C@@H]4OC5(C)CC[C@H]6[C@H](C)CC[C@@H]([C@H]3C)[C@@]46OO5)c(OC)cc2c1 (single isomer, unassigned) | 9 nM | – | – |
| Cc1ccc([C@@H]2O[C@@H]3OC4(C)CC[C@H]5[C@H](C)CC[C@@H]([C@H]2C)[C@@]35OO4)o1 (single isomer, unassigned) | 5.2 nM | 2 mg/kg | ED50 [2]: 15.5 mg/kg; ED90 [2]: 43 mg/kg; ED50 [3]: 0.9 mg/kg |
| COc1ccc([C@@H]2O[C@@H]3OC4(C)CC[C@H]5[C@H](C)CC[C@@H]([C@H]2C)[C@@]35OO4)c(OC)c1 (single isomer, unassigned) | 4.2 nM | – | – |
| C[C@@H]1CC[C@H]2[C@@H](C)C(=O)O[C@@H]3O[C@@]4(C)CC[C@@H]1[C@]32OO4 [ARTEMISININ] | – | 8.5 mg/kg | ED50 [3]: 3 mg/kg |
| CCO[C@H]1O[C@@H]2O[C@@]3(C)CC[C@H]4[C@H](C)CC[C@@H]([C@H]1C)[C@@]24OO3 [ARTEMOTIL] | – | 0.5 mg/kg | ED50 [3]: 0.3 mg/kg; ED50 [4]: 0.3 mg/kg |
| CCN(CC)CCCC(C)Nc1ccnc2cc(Cl)ccc12 (stereo unspecified) [CHLOROQUINE] | – | 3.1 mg/kg | – |
